This passage reports IC50 results from ChEMBL document CHEMBL1128284, “Synthesis and in vitro activity of 17 beta-(N-alkyl/arylformamido)- and 17 beta-[(N-alkyl/aryl)alkyl/arylamido]-4-methyl-4-aza-3-oxo-5 alpha-androstan-3-ones as inhibitors of human 5 alpha-reductases and antagonists of the androgen receptor” (J Med Chem, 1995).

pIC50: −log10 of the molar value.

Experiment [1] addresses T1, 3-oxo-5-alpha-steroid 4-dehydrogenase 1 (Homo sapiens, UniProt P18405).
T1 sequence (P18405 whole entry): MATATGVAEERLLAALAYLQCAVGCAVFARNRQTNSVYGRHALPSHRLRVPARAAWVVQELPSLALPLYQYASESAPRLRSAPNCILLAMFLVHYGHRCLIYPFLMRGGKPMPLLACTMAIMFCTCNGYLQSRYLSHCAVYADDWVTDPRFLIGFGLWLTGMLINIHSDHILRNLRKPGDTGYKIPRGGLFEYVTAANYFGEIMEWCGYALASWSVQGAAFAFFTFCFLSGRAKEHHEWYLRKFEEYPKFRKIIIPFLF
The experiment in a line: In vitro inhibition of human steroid 5-alpha-reductase type I in Du-145 cells. Type of experiment: cell-based. The method, boiled down:
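Intact DU-145 cells (passages 60–90), 100000 cells/well, adhered 24 h; compounds in ethanol diluted in DMEM/2% charcoal-adsorbed FBS with 5 nM [3H]androstenedione, 24 h at 37 °C, 5% CO2. Ether extraction, TLC, radioactivity; androstanedione, androsterone, epiandrosterone formed as % of control.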

The target of experiment [2] is T2, 3-oxo-5-alpha-steroid 4-dehydrogenase 2 (Homo sapiens, UniProt P31213).
T2 sequence (P31213 whole entry): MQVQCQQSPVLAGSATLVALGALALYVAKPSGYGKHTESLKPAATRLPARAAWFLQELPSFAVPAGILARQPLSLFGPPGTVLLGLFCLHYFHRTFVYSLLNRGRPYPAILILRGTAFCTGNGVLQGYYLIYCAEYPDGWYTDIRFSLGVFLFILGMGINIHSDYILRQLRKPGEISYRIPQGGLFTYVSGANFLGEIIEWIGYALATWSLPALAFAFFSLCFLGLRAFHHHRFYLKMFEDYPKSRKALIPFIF
The experiment in a line: In vitro inhibition of human steroid 5-alpha-reductase type 2 in SW-13-transfected cells. Type of experiment: cell-based. The method, boiled down:
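Homogenate of SW-13 cells transfected with human type II 5α-reductase cDNA; 5 nM [3H]androstenedione, 500 μM NADPH, 50 mM Tris HCl pH 7.5 with 20% glycerol, 1 mM EDTA; 60 min, 37 °C. Ether extraction with steroid carriers, TLC, radioactivity counted; androstanedione formed as % of control.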

As a reminder, the pIC50 is −log10 of the IC50, conventionally taken in molar units. Higher therefore signals a low IC50. As for `CC(C)(C)NC(=O)[C@H]1CC[C@H]2[C@@H]3CC[C@H]4NC(=O)C=C[C@]4(C)[C@H]3CC[C@]12C` [FINASTERIDE], the pIC50 is 7.58 in experiment [1] and 8.34 in experiment [2].
Taken in the same sequence, the figures for `CN(C=O)[C@H]1CCC2C3CC[C@H]4N(C)C(=O)C=C[C@]4(C)C3CC[C@@]21C` (stereo partly specified) were 6.91 and less than 6.00.
Take `CCCCN(C=O)[C@H]1CCC2C3CC[C@H]4N(C)C(=O)CC[C@]4(C)C3CC[C@@]21C` (stereo partly specified): the pIC50 was 8.52 in experiment [1] and less than 7.00 in experiment [2].
For `COc1ccc(N(C(=O)c2ccccc2)[C@H]2CCC3C4CC[C@H]5N(C)C(=O)CC[C@]5(C)C4CC[C@@]32C)cc1` (stereo partly specified), the pIC50 in experiment [1] is 8.68; in experiment [2] it was less than 6.00.
Taken in the same sequence, the figures for `CN(C=O)[C@H]1CCC2C3CC[C@H]4NC(=O)CC[C@]4(C)C3CC[C@@]21C` (stereo partly specified) were 5.43 and less than 6.00.
On to `CCCCCN(C(=O)c1ccccc1)[C@H]1CCC2C3CC[C@H]4N(C)C(=O)CC[C@]4(C)C3CC[C@@]21C` (stereo partly specified), for which the pIC50 is 8.49 in experiment [1] and less than 7.00 in experiment [2].
For `CC(C)CCN(C=O)[C@H]1CCC2C3CC[C@H]4N(C)C(=O)CC[C@]4(C)C3CC[C@@]21C` (stereo partly specified) the same measures were 8.66 and less than 7.00.
For `CCCCCN(C(=O)CCCCBr)[C@H]1CCC2C3CC[C@H]4N(C)C(=O)CC[C@]4(C)C3CC[C@@]21C` (stereo partly specified) the same measures were 8.62 and 6.00.
Taken in the same sequence, the figures for `CCCCCCN(C=O)[C@H]1CCC2C3CC[C@H]4N(C)C(=O)CC[C@]4(C)C3CC[C@@]21C` (stereo partly specified) were 8.14 and less than 7.00.
Turning to `COc1ccc(N(C(=O)C(C)C)[C@H]2CCC3C4CC[C@H]5N(C)C(=O)CC[C@]5(C)C4CC[C@@]32C)cc1` (stereo partly specified), the pIC50 in experiment [1] is 8.26; in experiment [2] it was less than 7.00.
In the case of `CN1C(=O)CC[C@@]2(C)C1=CCC1C2CC[C@@]2(C)C1CC[C@@H]2N(C)C=O` (stereo partly specified), the pIC50 is 5.72 in experiment [1] and less than 6.00 in experiment [2].
Taken in the same sequence, the figures for `CN1C(=O)CC[C@]2(C)C3CC[C@@]4(C)C(CC[C@@H]4N(C=O)CCC(C)(C)C)C3CC[C@@H]12` (stereo partly specified) were 8.63 and less than 7.00.
For `CN1C(=O)CC[C@]2(C)C3CC[C@@]4(C)C(CC[C@@H]4N(C=O)C4CC4)C3CC[C@@H]12` (stereo partly specified), in experiment [2], the negative-log IC50 (pIC50) was less than 7.00.
For `CCCCCN(C(=O)CCCC)[C@H]1CCC2C3CC[C@H]4N(C)C(=O)CC[C@]4(C)C3CC[C@@]21C` (stereo partly specified), the pIC50 in experiment [1] was 8.75; in experiment [2], less than 7.00.
For `CC(C)C(=O)N(c1ccc([N+](=O)[O-])cc1)[C@H]1CCC2C3CC[C@H]4N(C)C(=O)CC[C@]4(C)C3CC[C@@]21C` (stereo partly specified) the same measures were 7.48 and less than 6.00.
For the molecule `CN(C=O)[C@H]1CCC2C3CC[C@H]4NC(=O)C=C[C@]4(C)C3CC[C@@]21C` (stereo partly specified), the pIC50 is 6.68 in experiment [1] and less than 6.00 in experiment [2].
Taken in the same sequence, the figures for `CCCCCN(C(=O)CCC)[C@H]1CCC2C3CC[C@H]4N(C)C(=O)CC[C@]4(C)C3CC[C@@]21C` (stereo partly specified) were 8.48 and less than 7.00.
For `CCCCCN(C=O)[C@H]1CCC2C3CC[C@H]4N(C)C(=O)CC[C@]4(C)C3CC[C@@]21C` (stereo partly specified) the same measures were 9.04 and less than 7.00.
In experiment [2], `CCCCN(C(C)=O)[C@H]1CCC2C3CC[C@H]4N(C)C(=O)CC[C@]4(C)C3CC[C@@]21C` (stereo partly specified) showed a negative-log IC50 (pIC50) of less than 7.00.
On the same count and under the same terms, the figure for `CCC(CC)N(C=O)[C@H]1CCC2C3CC[C@H]4N(C)C(=O)CC[C@]4(C)C3CC[C@@]21C` (stereo partly specified) is less than 7.00.
On to `CC(C)C(=O)N(c1ccc([N+](=O)[O-])c(C(F)(F)F)c1)[C@H]1CCC2C3CC[C@H]4N(C)C(=O)CC[C@]4(C)C3CC[C@@]21C` (stereo partly specified), for which the pIC50 was 7.22 in experiment [1] and less than 6.00 in experiment [2].
For `CN1C(=O)CC[C@]2(C)C3CC[C@@]4(C)C(CC[C@@H]4N(C=O)Cc4ccccc4)C3CC[C@@H]12` (stereo partly specified) the same measures were 8.25 and less than 7.00.
With `CN1C(=O)CC[C@]2(C)C3CC[C@@]4(C)C(CC[C@@H]4N(C=O)C4CCCCC4)C3CC[C@@H]12` (stereo partly specified), in experiment [2], the pIC50 was less than 7.00.
For the molecule `CC(C)C(=O)N(c1ccccc1)[C@H]1CCC2C3CC[C@H]4N(C)C(=O)CC[C@]4(C)C3CC[C@@]21C` (stereo partly specified), the pIC50 in experiment [1] was 7.98; in experiment [2], 6.24.
For `CCCCCCCN(C=O)[C@H]1CCC2C3CC[C@H]4N(C)C(=O)CC[C@]4(C)C3CC[C@@]21C` (stereo partly specified) the same measures were 8.02 and 7.85.
For `CCCCCCCCN(C=O)[C@H]1CCC2C3CC[C@H]4N(C)C(=O)CC[C@]4(C)C3CC[C@@]21C` (stereo partly specified) the same measures were 7.77 and 7.74.
The molecule `CN(C=O)[C@H]1CCC2C3CC[C@H]4N(C)C(=O)CC[C@]4(C)C3CC[C@@]21C` (stereo partly specified) showed a pIC50 in experiment [2] of 6.00.
Take `CCN(CC)C(=O)[C@H]1CC[C@H]2[C@@H]3CC[C@H]4N(C)C(=O)CC[C@]4(C)[C@H]3CC[C@]12C`: the pIC50 is 8.38 in experiment [1] and 8.13 in experiment [2].
On to `CN1C(=O)CC[C@]2(C)C3CC[C@@]4(C)C(CC[C@@H]4N(C(=O)c4ccccc4)c4ccccc4)C3CC[C@@H]12` (stereo partly specified), for which the negative-log IC50 (pIC50) in experiment [1] is 8.53; in experiment [2], 8.43.
Taken in the same sequence, the figures for `CCCN(C=O)[C@H]1CCC2C3CC[C@H]4N(C)C(=O)CC[C@]4(C)C3CC[C@@]21C` (stereo partly specified) were 8.29 and less than 7.00.
Taken in the same sequence, the figures for `CC(C)CN(C=O)[C@H]1CCC2C3CC[C@H]4N(C)C(=O)CC[C@]4(C)C3CC[C@@]21C` (stereo partly specified) were 8.14 and less than 7.00.
Taken in the same sequence, the figures for `CC(C)N(C=O)[C@H]1CCC2C3CC[C@H]4N(C)C(=O)CC[C@]4(C)C3CC[C@@]21C` (stereo partly specified) were 8.02 and less than 7.00.
Consider `CCCCCN(C(=O)CC)[C@H]1CCC2C3CC[C@H]4N(C)C(=O)CC[C@]4(C)C3CC[C@@]21C` (stereo partly specified), for which the negative-log IC50 (pIC50) in experiment [1] was 8.34; in experiment [2], less than 7.00.
